From ChEMBL document CHEMBL4814060, “Design, synthesis and biological evaluation of novel pleuromutilin derivatives as potent anti-MRSA agents targeting the 50S ribosome” (Bioorg Med Chem, 2021)
Converted amounts (≈) assume the structure as drawn.

What was measured:
Staphylococcus aureus [1] = test: Antibacterial activity against methicillin-resistant Staphylococcus aureus ATCC 43300 assessed as inhibition of visible growth incubated for 24 hrs by CLSI protocol based broth microdilution method; type: functional
Staphylococcus aureus [2] = test: Antibacterial activity against Staphylococcus aureus ATCC 29213 assessed as inhibition of visible growth incubated for 24 hrs by CLSI protocol based broth microdilution method; type: functional
Staphylococcus aureus [3] = test: Antibacterial activity against Staphylococcus aureus 144 assessed as inhibition of visible growth incubated for 24 hrs by CLSI protocol based broth microdilution method; type: functional
Staphylococcus aureus [4] = test: Antibacterial activity against Staphylococcus aureus AD3 assessed as inhibition of visible growth incubated for 24 hrs by CLSI protocol based broth microdilution method; type: functional
Staphylococcus aureus [5] = test: Antibacterial activity against methicillin-resistant Staphylococcus aureus ATCC 43300 assessed as reduction in bacterial growth at 4 times of MIC measured at 3 hrs by time kill assay; type: functional
Summary of the method: (§1)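 MRSA was grown in MH broth at 37 °C for 4.5 h and diluted to 1×10^6 CFU/mL. Compound was added at 1, 2, 4, 8, 16 or 32 × MIC; growth control had 0.9% saline only. Cultures were shaken at 37 °C and sampled at 0, 3, 6, 9 and 24 h. Samples were serially diluted in saline and plated on MH agar, with CFU counted after 24 h at 37 °C. Run in triplicate.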

Staphylococcus aureus [6] = test: Bactericidal activity against methicillin-resistant Staphylococcus aureus ATCC 43300 assessed as reduction in bacterial growth at 1 to 32 times of MIC measured upto 24 hrs by time kill assay; type: functional, organism-based; details: time hrs <=24, TDE = time-dependent effect; summary of the method: as §1
[7] = target: T1, Bacterial 70S ribosome (Bacteria) (UniProt P0A7V0+P60723+P0AG67+P0A7R5+P0A7R9+P0A7S3+P0A7S9+P0AG59+P0ADZ4+P0A7T3+P0AG63+P0A7T7+P0A7U3+P0A7U7+P68679+P0A7V3+P0A7V8+P0A7W1+P02358+P02359+P0A7W7+P0A7X3+P0A7J3+P0A7J7+P0AA10+P0ADY3+P02413+P0ADY7+P0AG44+P0C018+P0A7K6+P0A7L0+P0A7L3+P0AG48+P61175+P0ADZ0+P60624+P68919+P0A7L8+P0A7M2+P0A7M6+P60422+P0AG51+P0A7N1+P0A7M9+P0A7N4+P0A7N9+P0A7P5+P0A7Q1+Q2EEQ2+P0A7Q6+P60438+P62399+P0AG55+P0A7K2); test: Binding affinity to Staphylococcus aureus ATCC 43300 50S ribosome assessed as association constant by SPR analysis; type: subcellular
Summary of the method: (§2)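 The 50S subunit was purified from ATCC 43300 by sucrose cushion, a 7–30% sucrose gradient and PEG precipitation. Compounds at 100 µM in DMSO were photo-crosslinked onto the chip and printed four times each. Ribosome at 200–3200 nM in PBST (pH 7.4, 0.1% Tween 20) was run at 4 °C: association 600 s, then dissociation 360 s, both at 0.5 µL/s. Surface was regenerated with glycine-HCl pH 2.0.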

[8] = target: T1, Bacterial 70S ribosome (Bacteria); test: Binding affinity to Staphylococcus aureus ATCC 43300 50S ribosome assessed as dissociation rate constant by SPR analysis; type: subcellular; summary of the method: as §2
Staphylococcus aureus [9] = test: In vivo antibacterial activity against methicillin-resistant Staphylococcus aureus ATCC 43300 infected in ICR/Swiss mouse model of neutropenic thigh infection assessed as reduction in bacterial growth at 20 mg/kg, iv administered 2 hrs after infection and tissue collected after 24 hrs and measured after 24 hrs […]; type: functional
Summary of the method: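 Female ICR/Swiss mice, 6 weeks old, were made neutropenic with ip cyclophosphamide (150 mg/kg at day −4, 100 mg/kg at day −1). Each thigh received about 10^7 CFU/mL MRSA in 0.1 mL. At 2 h, mice got a single iv dose of 20 mg/kg or saline, with 3 mice (6 thighs) per group. At 24 h, thighs were homogenized in iced saline, diluted and plated on MH agar, and CFU counted after 24 h at 37 °C.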

Cytochrome P450 3A4 = Cytochrome P450 3A4 (Homo sapiens, UniProt P08684); test: Inhibition of CYP3A4 in human liver microsomes using testosterone as substrate incubated for 5 mins followed by NADPH addition and measured after 5 mins by LC/MS/MS analysis
Summary of the method: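 Final conditions: human liver microsomes 0.2 mg/mL, testosterone 20 μmol/L, 0.1 M Tris pH 7.4, inhibitor at 2.5–80 μM. Plates were preincubated 5 min at 37 °C, then started with NADPH (final 1 mmol/L) and run 5 min. Reaction was stopped with acetonitrile containing loratadine as internal standard, and the supernatant was analysed by LC-MS/MS. IC50 was determined.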

RAW264.7 = test: Cytotoxicity against mouse RAW264.7 cells assessed as reduction in cell viability at < 40 ug/ml incubated for 16 hrs by MTT assay; details: raw264.7, 16 h

Sequence of Cytochrome P450 3A4 (P08684 whole entry): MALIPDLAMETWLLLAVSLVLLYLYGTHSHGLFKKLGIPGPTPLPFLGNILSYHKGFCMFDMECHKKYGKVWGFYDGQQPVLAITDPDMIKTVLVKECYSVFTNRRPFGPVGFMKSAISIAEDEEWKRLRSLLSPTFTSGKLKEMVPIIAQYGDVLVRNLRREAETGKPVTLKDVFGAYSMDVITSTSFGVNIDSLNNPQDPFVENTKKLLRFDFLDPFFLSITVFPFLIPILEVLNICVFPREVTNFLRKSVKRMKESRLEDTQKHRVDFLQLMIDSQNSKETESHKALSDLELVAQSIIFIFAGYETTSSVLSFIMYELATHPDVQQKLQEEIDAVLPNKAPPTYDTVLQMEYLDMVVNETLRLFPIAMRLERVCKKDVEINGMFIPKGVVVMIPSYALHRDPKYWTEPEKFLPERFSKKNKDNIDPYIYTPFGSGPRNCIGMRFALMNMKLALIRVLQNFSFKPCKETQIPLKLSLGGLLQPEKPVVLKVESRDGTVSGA

SMILES	MIC (Staphylococcus aureus [1])	MIC (Staphylococcus aureus [2])	MIC (Staphylococcus aureus [3])	MIC (Staphylococcus aureus [4])	Activity (Staphylococcus aureus [5])	Activity (Staphylococcus aureus [6])	Ka [7]	Kdiss [8]	Activity (Staphylococcus aureus [9])	IC50 (Cytochrome P450 3A4)	Activity (RAW264.7)
C=C[C@]1(C)C[C@@H](OC(=O)CSc2nc(N)n(C(=O)c3cccc(F)c3)n2)[C@]2(C)[C@H](C)CC[C@]3(CCC(=O)[C@H]32)[C@@H](C)[C@@H]1O	0.25 µg/mL (≈ 0.418 µM)	0.5 µg/mL (≈ 0.835 µM)	1 µg/mL (≈ 1.67 µM)	0.5 µg/mL (≈ 0.835 µM)	-1.26 log10CFU/ml	Tde	5.4 10^2/Ms	2.21 10^-5M	–	–	–
C=C[C@]1(C)C[C@@H](OC(=O)CSc2nc(N)n(C(=O)c3ccccc3F)n2)[C@]2(C)[C@H](C)CC[C@]3(CCC(=O)[C@H]32)[C@@H](C)[C@@H]1O	1 µg/mL (≈ 1.67 µM)	2 µg/mL (≈ 3.34 µM)	4 µg/mL (≈ 6.68 µM)	2 µg/mL (≈ 3.34 µM)	–	–	–	–	–	–	–
C=C[C@]1(C)C[C@@H](OC(=O)CSc2nc(N)n(C(=O)c3ccc(C)cc3)n2)[C@]2(C)[C@H](C)CC[C@]3(CCC(=O)[C@H]32)[C@@H](C)[C@@H]1O	0.125 µg/mL (≈ 0.21 µM)	0.125 µg/mL (≈ 0.21 µM)	0.125 µg/mL (≈ 0.21 µM)	0.125 µg/mL (≈ 0.21 µM)	-1.95 log10CFU/ml	Tde	4.16 10^2/Ms	2.2 10^-4M	1.89 log10CFU/g	3.95 µM	Non-Toxic
C=C[C@]1(C)C[C@@H](OC(=O)CSc2nc(N)n(C(=O)c3ccccc3OC)n2)[C@]2(C)[C@H](C)CC[C@]3(CCC(=O)[C@H]32)[C@@H](C)[C@@H]1O	1 µg/mL (≈ 1.64 µM)	1 µg/mL (≈ 1.64 µM)	1 µg/mL (≈ 1.64 µM)	1 µg/mL (≈ 1.64 µM)	–	–	–	–	–	–	–
C=C[C@]1(C)C[C@@H](OC(=O)CSc2nc(N)n(C(=O)c3ccccc3C)n2)[C@]2(C)[C@H](C)CC[C@]3(CCC(=O)[C@H]32)[C@@H](C)[C@@H]1O	0.5 µg/mL (≈ 0.841 µM)	1 µg/mL (≈ 1.68 µM)	1 µg/mL (≈ 1.68 µM)	1 µg/mL (≈ 1.68 µM)	–	–	–	–	–	–	–
C=C[C@]1(C)C[C@@H](OC(=O)CSc2nc(N)n(C(=O)c3ccc(F)cc3)n2)[C@]2(C)[C@H](C)CC[C@]3(CCC(=O)[C@H]32)[C@@H](C)[C@@H]1O	0.5 µg/mL (≈ 0.835 µM)	1 µg/mL (≈ 1.67 µM)	1 µg/mL (≈ 1.67 µM)	1 µg/mL (≈ 1.67 µM)	–	–	–	–	–	–	–
C=C[C@]1(C)C[C@@H](OC(=O)CSc2nc(N)n(C(=O)c3ccc(Cl)cc3)n2)[C@]2(C)[C@H](C)CC[C@]3(CCC(=O)[C@H]32)[C@@H](C)[C@@H]1O	0.5 µg/mL (≈ 0.813 µM)	1 µg/mL (≈ 1.63 µM)	1 µg/mL (≈ 1.63 µM)	1 µg/mL (≈ 1.63 µM)	–	–	–	–	–	–	–
C=C[C@]1(C)C[C@@H](OC(=O)CSc2nc(N)n(C(=O)c3ccc(F)cc3Cl)n2)[C@]2(C)[C@H](C)CC[C@]3(CCC(=O)[C@H]32)[C@@H](C)[C@@H]1O	1 µg/mL (≈ 1.58 µM)	1 µg/mL (≈ 1.58 µM)	1 µg/mL (≈ 1.58 µM)	0.5 µg/mL (≈ 0.79 µM)	–	–	–	–	–	–	–
C=C[C@]1(C)C[C@@H](OC(=O)CSc2nc(N)n(C(=O)c3cc(Cl)cc(Cl)c3)n2)[C@]2(C)[C@H](C)CC[C@]3(CCC(=O)[C@H]32)[C@@H](C)[C@@H]1O	1 µg/mL (≈ 1.54 µM)	1 µg/mL (≈ 1.54 µM)	1 µg/mL (≈ 1.54 µM)	0.5 µg/mL (≈ 0.77 µM)	–	–	–	–	–	–	–
C=C[C@]1(C)C[C@@H](OC(=O)CSc2nc(N)n(C(=O)c3ccc(OC)cc3)n2)[C@]2(C)[C@H](C)CC[C@]3(CCC(=O)[C@H]32)[C@@H](C)[C@@H]1O	0.25 µg/mL (≈ 0.409 µM)	0.25 µg/mL (≈ 0.409 µM)	0.5 µg/mL (≈ 0.819 µM)	0.25 µg/mL (≈ 0.409 µM)	-2.42 log10CFU/ml	Tde	–	2.22 10^-7M	–	–	–
C=C[C@]1(C)C[C@@H](OC(=O)CSc2nc(N)n(C(=O)c3ccccc3)n2)[C@]2(C)[C@H](C)CC[C@]3(CCC(=O)[C@H]32)[C@@H](C)[C@@H]1O	0.25 µg/mL (≈ 0.43 µM)	1 µg/mL (≈ 1.72 µM)	2 µg/mL (≈ 3.44 µM)	1 µg/mL (≈ 1.72 µM)	–	–	–	2.7 10^-4M	–	–	–
